Results as given in ChEMBL document CHEMBL5724801, “EUbOPEN Chemogenomics Library - Multiplex” (2024).
Values joined by “and” are separate entries in the source; they are usually repeats but may differ in a detail not shown here. Equal entries are not always repeated.

Tested on: Fibroblast
Assay: Multiplex assay against human fibroblast
Type: toxicity, cell-based
Summary of the method: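 Tubulin, mitochondrial-mass and membrane-permeability phenotypes are per cents of healthy-nucleus cells. Cells were gated by CellPathfinder machine learning into Hoechst high-intensity objects or normal cells, normal cells into healthy, pyknosed or fragmented nuclei, and pyknosed cells into mitotic or apoptotic. Before that, live cells stained at seeding with Hoechst33342, BioTracker Green Microtubule Cytoskeleton Dye, MitoTracker Red and Annexin V Alexa Fluor 680 were imaged on a CQ1 microscope at 37°C and 5% CO2 after compound addition.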

[1] = 12 h, 1 µM, compound concentration 1 uM
[2] = 12 h, 10 µM, compound concentration 10 uM
[3] = 24 h, 1 µM, compound concentration 1 uM
[4] = 24 h, 10 µM, compound concentration 10 uM
[5] = 48 h, 1 µM, compound concentration 1 uM
[6] = 48 h, 10 µM, compound concentration 10 uM

Question: How did the “Population Apoptotic (%)” value [1] turn out when `CN[C@@H](C)C(=O)N[C@H](C(=O)N1CCC[C@H]1C(=O)Nc1snnc1-c1ccccc1)C1CCCCC1` [GDC-0152] was run?
Answer: 70% and 33%

Question: What about the “Population Fragmented Nuclei (%)” value [1] of the same compound?
Answer: 14% and 16%

Question: What about the “Population Healthy Nuclei (%)” value [1] of the same compound?
Answer: 68% and 56%

Question: And the “Population Hoechst High Intensity Objects (%)” value [1]?
Answer: 4% and 6%

Question: What about the “Population Membrane Permeable-Phenotype (%)” value [1] of the same compound?
Answer: 1% and 6%

Question: What about the “Population Mitochondria Different-Phenotype (%)” value [1] of the same compound?
Answer: 6% and 9%

Question: What about the “Population Mitotic Cells (%)” value [1] of the same compound?
Answer: 30% and 66%

Question: And the “Population Normal (%)” value [1]?
Answer: 95% and 93%

Question: What about the “Population Pyknosed Nuclei (%)” value [1] of the same compound?
Answer: 16% and 26%

Question: What about the “Population Tubulin-Different-Phenotype (%)” value [1] of the same compound?
Answer: 38% and 62%

Question: What about the “Total Cell Count” value [1] of the same compound?
Answer: 127 and 121

Question: What about the “Population Apoptotic (%)” value [2] of the same compound?
Answer: 38% and 24%

Question: What about the “Population Fragmented Nuclei (%)” value [2] of the same compound?
Answer: 17% and 26%

Question: What about the “Population Healthy Nuclei (%)” value [2] of the same compound?
Answer: 59% and 34%

Question: What about the “Population Hoechst High Intensity Objects (%)” value [2] of the same compound?
Answer: 6% and 10%

Question: And the “Population Membrane Permeable-Phenotype (%)” value [2]?
Answer: 0%

Question: And the “Population Mitochondria Different-Phenotype (%)” value [2]?
Answer: 13% and 10%

Question: What about the “Population Mitotic Cells (%)” value [2] of the same compound?
Answer: 61% and 75%

Question: What about the “Population Normal (%)” value [2] of the same compound?
Answer: 93% and 90%

Question: And the “Population Pyknosed Nuclei (%)” value [2]?
Answer: 22% and 39%

Question: And the “Population Tubulin-Different-Phenotype (%)” value [2]?
Answer: 80% and 65%

Question: What about the “Total Cell Count” value [2] of the same compound?
Answer: 144 and 150

Question: And the “Population Apoptotic (%)” value [3]?
Answer: 60% and 37%

Question: What about the “Population Fragmented Nuclei (%)” value [3] of the same compound?
Answer: 20% and 22%

Question: What about the “Population Healthy Nuclei (%)” value [3] of the same compound?
Answer: 63% and 55%

Question: What about the “Population Hoechst High Intensity Objects (%)” value [3] of the same compound?
Answer: 2% and 9%

Question: What about the “Population Membrane Permeable-Phenotype (%)” value [3] of the same compound?
Answer: 1% and 2%

Question: What about the “Population Mitochondria Different-Phenotype (%)” value [3] of the same compound?
Answer: 1% and 11%

Question: And the “Population Mitotic Cells (%)” value [3]?
Answer: 40% and 62%

Question: What about the “Population Normal (%)” value [3] of the same compound?
Answer: 97% and 90%

Question: What about the “Population Pyknosed Nuclei (%)” value [3] of the same compound?
Answer: 16% and 22%

Question: And the “Population Tubulin-Different-Phenotype (%)” value [3]?
Answer: 30% and 61%

Question: And the “Total Cell Count” value [3]?
Answer: 123 and 133

Question: What about the “Population Apoptotic (%)” value [4] of the same compound?
Answer: 67% and 41%

Question: And the “Population Fragmented Nuclei (%)” value [4]?
Answer: 14% and 33%

Question: And the “Population Healthy Nuclei (%)” value [4]?
Answer: 58% and 34%

Question: And the “Population Hoechst High Intensity Objects (%)” value [4]?
Answer: 5% and 8%

Question: What about the “Population Membrane Permeable-Phenotype (%)” value [4] of the same compound?
Answer: 0% and 16%

Question: What about the “Population Mitochondria Different-Phenotype (%)” value [4] of the same compound?
Answer: 21% and 22%

Question: What about the “Population Mitotic Cells (%)” value [4] of the same compound?
Answer: 32% and 58%

Question: What about the “Population Normal (%)” value [4] of the same compound?
Answer: 94% and 91%

Question: And the “Population Pyknosed Nuclei (%)” value [4]?
Answer: 26% and 31%

Question: What about the “Population Tubulin-Different-Phenotype (%)” value [4] of the same compound?
Answer: 83% and 68%

Question: What about the “Total Cell Count” value [4] of the same compound?
Answer: 135 and 157

Question: What about the “Population Apoptotic (%)” value [5] of the same compound?
Answer: 47% and 57%

Question: What about the “Population Fragmented Nuclei (%)” value [5] of the same compound?
Answer: 23% and 38%

Question: What about the “Population Healthy Nuclei (%)” value [5] of the same compound?
Answer: 60% and 44%

Question: And the “Population Hoechst High Intensity Objects (%)” value [5]?
Answer: 1% and 5%

Question: And the “Population Membrane Permeable-Phenotype (%)” value [5]?
Answer: 0% and 2%

Question: What about the “Population Mitotic Cells (%)” value [5] of the same compound?
Answer: 52% and 42%

Question: What about the “Population Normal (%)” value [5] of the same compound?
Answer: 98% and 94%

Question: What about the “Population Pyknosed Nuclei (%)” value [5] of the same compound?
Answer: 16% and 17%

Question: And the “Population Tubulin-Different-Phenotype (%)” value [5]?
Answer: 48% and 67%

Question: And the “Total Cell Count” value [5]?
Answer: 132 and 159

Question: And the “Population Apoptotic (%)” value [6]?
Answer: 76% and 44%

Question: What about the “Population Fragmented Nuclei (%)” value [6] of the same compound?
Answer: 23% and 39%

Question: What about the “Population Healthy Nuclei (%)” value [6] of the same compound?
Answer: 45% and 42%

Question: What about the “Population Hoechst High Intensity Objects (%)” value [6] of the same compound?
Answer: 6%

Question: And the “Population Membrane Permeable-Phenotype (%)” value [6]?
Answer: 0% and 19%

Question: What about the “Population Mitochondria Different-Phenotype (%)” value [6] of the same compound?
Answer: 22% and 17%

Question: And the “Population Mitotic Cells (%)” value [6]?
Answer: 23% and 55%

Question: What about the “Population Normal (%)” value [6] of the same compound?
Answer: 93%

Question: What about the “Population Pyknosed Nuclei (%)” value [6] of the same compound?
Answer: 31% and 18%

Question: And the “Population Tubulin-Different-Phenotype (%)” value [6]?
Answer: 81% and 88%

Question: And the “Total Cell Count” value [6]?
Answer: 145 and 159
